This is an account of results in ChEMBL document CHEMBL3286372, “Design, synthesis and structure-activity relationship of novel semi-synthetic flavonoids as antiproliferative agents” (2014).

One assay has as its system K562. The assay is described as follows: Growth inhibition of human K562 cells at 10 uM after 48 hrs by sulforhodamine B assay relative to control. In kind it is functional. To be noted: K562, 48 h, read-out: GI. The procedure, abridged: (§1)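 NCI-60 primary screen at a single dose of 10 µM with 48 h continuous exposure. Growth or viability read by sulforhodamine B protein staining and expressed as percent growth inhibition versus untreated cells.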
In general terms: In SRB staining, fixed cells bind dye roughly in proportion to their protein.

Assay [1] concerns Mus musculus. In words: Increase in GSK-3beta level in tumor of BALB mouse allografted with mouse EAC cells at 3 mg/kg, ip for 5 days by competitive ELISA relative to control. The format is functional, Ehrlich. To be noted: route intraperitoneal. The procedure, abridged: (§2)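 Female BALB mice bearing subcutaneous EAC tumours (2×10^5 cells in left hind leg, grown 2 wk). Dosed i.p. daily for 5 days; controls received saline. Excised tumours washed in cold saline and homogenised at 10% in PBS. GSK-3β measured by competitive ELISA, samples in duplicate. Change versus untreated controls, mean ± SEM, n = 6.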

Assay [2] deals with Mus musculus. The assay is described as follows: Decrease in cyclin D1 level in tumor of BALB mouse allografted with mouse EAC cells at 6 mg/kg, ip for 5 days competitive ELISA relative to control. In kind it is functional, Ehrlich. Set-up: scale not given: the % may be the effect or the level left. To be noted: route intraperitoneal. The procedure, abridged:
(§3)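 Mice bearing s.c. Ehrlich tumours (2×10^5 EAC cells, grown 2 wk) were given daily i.p. saline, 3 or 6 mg/kg for 5 days. Tumours were excised, washed in cold saline and blotted, and a 10% homogenate was made in phosphate buffered saline. Cyclin D1 was measured by competitive ELISA with samples in duplicate. Mean ± SEM, n = 6.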
In general terms: In an ELISA, binding on a coated surface is turned into a signal by an enzyme label.

In assay [3] the test system is Ehrlich. The assay is described as follows: Antitumor activity against mouse EAC cells allografted in ip dosed BALB mouse assessed as tumor growth inhibition administered for 5 days. The format is functional, organism-based. The procedure, abridged: (§4)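 Female BALB mice; Ehrlich ascites carcinoma cells, 2×10^5 cells/mouse in 0.2 ml saline, injected s.c. into the left hind leg and grown 2 wk. Daily i.p. saline (control), 3 or 6 mg/kg for 5 days. Caliper size V = 0.4×a(b)^2, taken just before the first dose and 24 h after the last. Mean ± SEM, n = 6; ANOVA with Tukey-Kramer.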

Assay [4] has as its system Mus musculus. The assay is described as follows: Decrease in cyclin D1 level in tumor of BALB mouse allografted with mouse EAC cells at 3 mg/kg, ip for 5 days competitive ELISA relative to control. Set-up: scale not given: the % may be the effect or the level left. To be noted: route intraperitoneal. In kind it is functional, Ehrlich. An outline of the steps:
as §3

Assay [5] relates to Ehrlich. The assay is described as follows: Antitumor activity against mouse EAC cells allografted in BALB mouse assessed as tumor growth inhibition at 3 mg/kg, ip for 5 days relative to control. In kind it is functional. To be noted: 120 h, route intraperitoneal, read-out: TGI. An outline of the steps:
as §4

The next assay deals with M14. In words: Growth inhibition of human M14 cells at 10 uM after 48 hrs by sulforhodamine B assay relative to control. The format is functional. To be noted: M14, 48 h, read-out: GI. The procedure, abridged: as §1
A short description of assay [6]: Growth inhibition of human UACC257 cells at 10 uM after 48 hrs by sulforhodamine B assay relative to control. The format is functional. To be noted: UACC-257, 48 h, read-out: GI. An outline of the steps:
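NCI-60 primary single-dose screen at 10 µM with continuous 48 h exposure. Cell viability/growth read by sulforhodamine B protein staining. Reported as percent growth inhibition relative to untreated cells.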

Assay [7] deals with Mus musculus. In words: Increase in GSK-3beta level in tumor of BALB mouse allografted with mouse EAC cells at 6 mg/kg, ip for 5 days by competitive ELISA relative to control. The format is functional, Ehrlich. To be noted: route intraperitoneal. The procedure, abridged:
as §2

Assay [8] concerns Ehrlich. The assay is described as follows: Antitumor activity against mouse EAC cells allografted in BALB mouse assessed as tumor growth inhibition at 6 mg/kg, ip for 5 days relative to control. The format is functional. To be noted: 120 h, route intraperitoneal, read-out: TGI. The procedure, abridged: as §4
Assay [9] in a line: Growth inhibition of human HCT15 cells at 10 uM after 48 hrs by sulforhodamine B assay relative to control. In kind it is functional. To be noted: HCT-15, 48 h, read-out: GI. An outline of the steps:
as §1

The next assay deals with SF-268. In words: Growth inhibition of human SF268 cells at 10 uM after 48 hrs by sulforhodamine B assay relative to control. The format is functional. To be noted: SF-268, 48 h, read-out: GI. The procedure, abridged: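 NCI-60 primary screen at a single 10 µM dose. Continuous 48 h exposure, with growth or viability estimated by sulforhodamine B protein staining. Reported as percent growth inhibition of treated cells relative to untreated growth.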

Consider `COc1c2occc2c(OC)c2c(=O)c(CN3CCOCC3)c(/C=C/c3ccc(N(C)C)cc3)oc12`, for which the inhibition of growth at 10 µM is 84% in the assay with K562, 63% in the assay with M14, 76% in assay [6] and 67% in [9]. Besides, the Activity in the assay with Mus musculus [1] is given as 101.5%; with Mus musculus [2], 59.1%; with Mus musculus [4], 40.6%; in the assay with Mus musculus [7] it was 197.2%. In addition, in the assay on Ehrlich [3], the TGI result was “Dose-dependent effect”. Also, the inhibition in vivo at 3 mg/kg in the assay on Ehrlich [5] stood at 62.1%. Besides, in the assay with Ehrlich [8], the inhibition in vivo at 6 mg/kg stood at 57.1%.
Consider `COc1c2occc2c(OC)c2c(=O)c(CN3CCOCC3)c(/C=C/c3ccc(Cl)cc3)oc12`, for which, in the assay on SF-268, the inhibition of growth at 10 µM was 67%.
